A selection: hits, their analogues and other compounds. The true share with any hit is near 2.6%.
Platelet DG rel – modulates dense granule release in human platelets; AID 1663; human platelet-rich plasma, SFLLRN dense granule ATP release, luminescence; actives 0.22% (n = 300,000); inhibition, %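 (compounds screened at 7.5 µM in platelet-rich plasma)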;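 active = mean replicate score, as percent of positive control, at or above 50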
SENP6 inh – blocks the human protease SENP6; Recombinant SENP6 catalytic domain, aminoluciferin luminescence; inhibition, % at 10 µM; actives 1.8% (n = 330,000); AID 2599;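 active = inhibition above about 50% at the single tested dose, limit read from the data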
SENP8 block-1 – SENP8 protease inhibition; Q96LD8; purified SENP8, Z-RLRGG-aminoluciferin cleavage, luminescence; inhibition, % at 10 µM; actives 1.2% (n = 330,000); in the data active = inhibition above about 50%
SENP8 block-2 – inhibitors of human SENP8 protease; Q96LD8; recombinant SENP8, Nedd8 substrate fluorescence; inhibition, % at 20 µM; actives 0.64% (n = 360,000); AID 602440; in the data active = inhibition mostly above about 40%, no sharp cut-off; inactive = mostly below about 27%
SENP7 inh – inhibitors of human SENP7 protease; inhibition, % at 5 µM; Q9BQF6; AID 434973; recombinant SENP7, Z-RLRGG-aminoluciferin luminescence, 40 min; actives 1.5% (n = 330,000);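 active = inhibition above about 50% at the single test dose, limit read from the data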
Target sequence (Q9BQF6 706-1050 limits assumed): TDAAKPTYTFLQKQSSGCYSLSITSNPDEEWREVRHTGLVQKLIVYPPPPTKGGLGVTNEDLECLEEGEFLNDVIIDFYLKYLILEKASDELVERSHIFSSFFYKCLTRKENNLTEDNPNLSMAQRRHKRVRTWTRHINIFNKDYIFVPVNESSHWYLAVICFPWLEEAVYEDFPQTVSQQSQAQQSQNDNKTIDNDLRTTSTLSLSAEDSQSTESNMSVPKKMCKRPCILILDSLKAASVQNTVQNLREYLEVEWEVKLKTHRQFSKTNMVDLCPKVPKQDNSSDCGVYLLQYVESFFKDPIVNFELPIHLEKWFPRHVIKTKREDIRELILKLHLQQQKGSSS
SENP1 FRET inh – blocks the human SENP1 SUMO protease catalytic domain | recombinant SENP1 catalytic domain, CyPet-SUMO1-YPet FRET cleavage | inhibition, % at 10 µM | actives 0.21% (n = 360,000) | AID 624204;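 active = inhibition at least 30% at 10 µM, raw YFP signal under a set limit, fluorescence ratio 0.5 to 1.5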
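Material – human SENP1 catalytic domain · Input – SENP1 enzyme, 20 pM final · Compound dosing – single concentration of 10 µM compound, 0.5% DMSO final · Timing – enzyme reaction for 50 min at room temperature, dark · Measured by – FRET fluorescence in CFP and YFP emission channels · Control set – no-enzyme wells low, DMSO-plus-enzyme wells high control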
SENP8 conf – confirmation of human SENP8 protease inhibitors; inhibition, % at 12.5 µM; Recombinant SENP8, Z-RLRGG-aminoluciferin luminescence, 60 min; actives 40% (n = 6,200); shares compounds with SENP7 inh;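 active = mean inhibition across replicates above about 50%, limit read from the data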
SENP6 conf – human SENP6 inhibition, confirmed | shares compounds with SENP7 inh | recombinant SENP6, Z-RLRGG-aminoluciferin luminescence | inhibition, % at 12.5 µM | actives 58% (n = 6,200) | AID 488915
SENP7 conf – confirmation of human SENP7 protease inhibitors; shares compounds with SENP7 inh; recombinant SENP7, Z-RLRGG-aminoluciferin luminescence, 40 min; inhibition, % at 12.5 µM; actives 69% (n = 6,200); AID 488917
Casp3 select – inhibits human caspase-3 in SENP selectivity test; shares compounds with SENP7 inh; purified caspase-3, Z-DEVD-aminoluciferin luminescence, 60 min; inhibition, % at 12.5 µM; actives 60% (n = 6,200);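 active = mean inhibition above about 50%, limit read from the data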
Target sequence (P42574 28-227 limits assumed): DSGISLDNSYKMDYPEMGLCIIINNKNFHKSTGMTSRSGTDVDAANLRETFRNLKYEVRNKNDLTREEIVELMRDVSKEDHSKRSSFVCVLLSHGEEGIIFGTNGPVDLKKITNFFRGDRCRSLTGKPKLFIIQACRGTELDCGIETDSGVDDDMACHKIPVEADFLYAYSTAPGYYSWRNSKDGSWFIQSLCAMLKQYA
Luc interf – luminescence interference (SENP counter-screen). AID 488919. Pre-incubated SENP8/Z-RLRGG-aminoluciferin, luciferase luminescence interference. inhibition, % at 12.5 µM. shares compounds with SENP7 inh. actives 39% (n = 6,200);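 active = mean inhibition above about 50% when retested at one dose, limit read from the data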
Hits are given with their value.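 The calls were made as follows, unless noted: active = mean inhibition above about 50% in the one-dose retest (limit read from the data); inactive = the rest.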

Screening Cc1nc(Cl)cc(N/N=C/c2ccc(O)cc2)n1 returned Platelet DG rel inactive, SENP6 inh 87.3, SENP8 block-1 89.3, SENP8 block-2 inactive, SENP7 inh 90.6, SENP1 FRET inh inactive, SENP8 conf 90.1, SENP6 conf 89.6, SENP7 conf 99.4, Casp3 select 89.8 and Luc interf 87.2.
For COc1ccccc1C1CCN(C(=O)c2ccco2)CC1 the results were Platelet DG rel inactive, SENP6 inh inactive, SENP8 block-1 inactive, SENP8 block-2 inactive, SENP7 inh inactive and SENP1 FRET inh inactive.
`CCN(CC)c1ccc(C(=O)OCC(=O)Nc2sccc2C#N)cc1` gave Platelet DG rel inactive, SENP6 inh 69, SENP8 block-1 inactive, SENP8 block-2 inactive, SENP7 inh inactive, SENP1 FRET inh inactive, SENP8 conf inactive, SENP6 conf inactive, SENP7 conf 70, Casp3 select inactive and Luc interf inactive.
For Cc1cc(OCc2nc(-c3cccnc3)no2)c(C)cc1Br the results were Platelet DG rel inactive, SENP6 inh inactive, SENP8 block-1 inactive, SENP8 block-2 inactive, SENP7 inh inactive and SENP1 FRET inh inactive.
`C(=N\Nc1ccccn1)/c1cccnc1` gave Platelet DG rel inactive, SENP6 inh inactive, SENP8 block-1 inactive, SENP8 block-2 inactive, SENP7 inh inactive and SENP1 FRET inh inactive.
Cc1ccc(O)c(-c2cc(-c3ccccc3F)[nH]n2)c1 was read as Platelet DG rel inactive, SENP6 inh 62.3, SENP8 block-1 57.0, SENP8 block-2 inactive, SENP7 inh 54.6, SENP1 FRET inh inactive, SENP8 conf 65.7, SENP6 conf 71.5, SENP7 conf 92.4, Casp3 select inactive and Luc interf inactive.
For Cc1ccc(OCc2nc(-c3ccccn3)no2)cc1 the results were Platelet DG rel inactive, SENP6 inh inactive, SENP8 block-1 inactive, SENP8 block-2 inactive, SENP7 inh 60, SENP1 FRET inh inactive, SENP8 conf inactive, SENP6 conf inactive, SENP7 conf 80, Casp3 select 71 and Luc interf inactive.
O=C(NCc1ccccc1)C1Cc2c(-c3ccc(Cl)cc3)ccnc2O1 (stereo not drawn) was read as SENP8 block-2 inactive and SENP1 FRET inh inactive.
`COc1ccc(/C=C/C(=O)c2ccccn2)cc1` gave Platelet DG rel inactive, SENP6 inh inactive, SENP8 block-1 inactive, SENP8 block-2 inactive, SENP7 inh inactive and SENP1 FRET inh inactive.
Screening Cc1cc(C(=O)COC(=O)c2cccn2C)c(C)n1Cc1ccco1 returned Platelet DG rel inactive, SENP6 inh 66.9, SENP8 block-1 63.5, SENP8 block-2 inactive, SENP7 inh 66.9, SENP1 FRET inh inactive, SENP8 conf 80.9, SENP6 conf 80.4, SENP7 conf 94.1, Casp3 select 68.4 and Luc interf inactive.
`CC(C)(C)c1ccc(C(=O)c2c[nH]c(C(=O)O)c2)cc1` gave Platelet DG rel inactive, SENP6 inh 85, SENP8 block-1 78, SENP8 block-2 inactive, SENP7 inh 75, SENP1 FRET inh inactive, SENP8 conf inactive, SENP6 conf 76, SENP7 conf 95, Casp3 select inactive and Luc interf 84.
CC1Sc2ccc(C#N)cc2N(Cc2cccc(C(F)(F)F)c2)C1=O (stereo not drawn) was read as SENP8 block-2 inactive and SENP1 FRET inh inactive.
Screening c1ccc(C2=NNC(=NC3CC3)SC2)cc1 returned Platelet DG rel inactive, SENP6 inh 93.1, SENP8 block-1 94.5, SENP8 block-2 inactive, SENP7 inh 93.1, SENP1 FRET inh inactive, SENP8 conf 96.5, SENP6 conf 97.1, SENP7 conf 102.4, Casp3 select 98.5 and Luc interf 95.4.
O=C(OCc1csc(-c2ccccc2)n1)C1=NN(c2ccccc2)C(=O)CC1 was read as SENP6 inh inactive, SENP8 block-1 inactive, SENP8 block-2 inactive, SENP7 inh inactive and SENP1 FRET inh inactive.
Cc1cc2nc(N)sc2cc1C was read as Platelet DG rel inactive, SENP6 inh inactive, SENP8 block-1 65, SENP8 block-2 inactive, SENP7 inh 70, SENP1 FRET inh inactive, SENP8 conf 75, SENP6 conf 74, SENP7 conf 92, Casp3 select 84 and Luc interf 73.
CCOc1ccc(/C=C2/SC(=O)NC2=S)cc1 was read as Platelet DG rel inactive, SENP6 inh 74, SENP8 block-1 inactive, SENP8 block-2 inactive, SENP7 inh inactive, SENP1 FRET inh inactive, SENP8 conf inactive, SENP6 conf inactive, SENP7 conf inactive, Casp3 select inactive and Luc interf inactive.
O=C(/C=C/Nc1ccccc1Oc1ccccc1)c1ccco1 was read as Platelet DG rel inactive, SENP6 inh inactive, SENP8 block-1 inactive, SENP8 block-2 inactive, SENP7 inh inactive and SENP1 FRET inh inactive.
For C[C@@]12CCC3[C@@](CCC4[C@@]3(C)CCC[C@@]4(C)C(=O)N3CCOCC3)(CC1=O)C2 (stereo partly drawn) the results were SENP6 inh inactive, SENP8 block-1 inactive, SENP8 block-2 inactive, SENP7 inh inactive and SENP1 FRET inh inactive.
O=C(CCN1C(=O)S/C(=C/c2ccccc2)C1=O)Nc1ccc(C(=O)O)c(O)c1 was read as Platelet DG rel inactive, SENP6 inh 56.9, SENP8 block-1 inactive, SENP8 block-2 inactive, SENP7 inh inactive, SENP1 FRET inh inactive, SENP8 conf 59.6, SENP6 conf 54.8, SENP7 conf 73.7, Casp3 select inactive and Luc interf 64.7.
Screening Fc1ccc(Nc2nnc(C(F)(F)F)s2)cc1 returned Platelet DG rel inactive, SENP6 inh inactive, SENP8 block-1 inactive, SENP8 block-2 inactive, SENP7 inh inactive and SENP1 FRET inh inactive.
COC(=O)NC(C)N1C(=O)C2C3C=CC(C3)C2C1=O (stereo not drawn) was read as Platelet DG rel inactive, SENP6 inh inactive, SENP8 block-1 inactive, SENP8 block-2 inactive, SENP7 inh inactive and SENP1 FRET inh inactive.

Bioassay records from PubChem.
